# Reference: ChEMBL document CHEMBL1142136, “Contribution of target gene mutations and efflux to decreased susceptibility of Salmonella enterica serovar typhimurium to fluoroquinolones and other antimicrobials” (2007)
# Assays:
# Type in all cases: functional, Salmonella enterica subsp. enterica serovar Typhimurium
# Salmonella typhimurium [1] = assay: Antimicrobial activity against Salmonella enterica serovar Typhimurium S21-1 gyrA+
# Outline: (§1)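 MICs measured by broth microdilution on the Sensititre automated system and interpreted by CLSI broth microdilution standards. Ciprofloxacin was also tested by agar dilution, widening the range to 0.0075–128 μg/ml. Quality control strains were E. coli ATCC 25922 and 35218, E. faecalis ATCC 29212, S. aureus ATCC 29213 and P. aeruginosa ATCC 27853.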
# Salmonella typhimurium [2] = assay: Antimicrobial activity against Salmonella enterica serovar Typhimurium S21-2 gyrA+ with ParC S80I mutation; outline: as §1
# Salmonella typhimurium [3] = assay: Antimicrobial activity against Salmonella enterica serovar Typhimurium S21; outline: as §1
# Salmonella typhimurium [4] = assay: Antimicrobial activity against Salmonella enterica serovar Typhimurium CHS18 with GyrA S38F mutation; outline: as §1
# Salmonella typhimurium [5] = assay: Antimicrobial activity against Salmonella enterica serovar Typhimurium CS9 with GyrA S83F, D87N, ParC S80I mutation; outline: as §1
# Salmonella typhimurium [6] = assay: Antimicrobial activity against Salmonella enterica serovar Typhimurium CHS18 tolC::Kan with GyrA S38F mutation; outline: as §1
# Salmonella typhimurium [7] = assay: Antimicrobial activity against Salmonella enterica serovar Typhimurium GyrA S21-1 acrAB::Kan with GyrA S83F mutation; outline: as §1
# Salmonella typhimurium [8] = assay: Antimicrobial activity against Salmonella enterica serovar Typhimurium CHS14 acrAB::Kan with GyrA D87G mutation; outline: as §1
# Salmonella typhimurium [9] = assay: Antimicrobial activity against Salmonella enterica serovar Typhimurium S21-2 with GyrA S83F, ParC S80I mutation; outline: as §1
# Salmonella typhimurium [10] = assay: Antimicrobial activity against Salmonella enterica serovar Typhimurium S21-4 acrAB::Kan with GyrA S83F, ParC S80I mutation; outline: as §1
# Salmonella typhimurium [11] = assay: Antimicrobial activity against Salmonella enterica serovar Typhimurium CHS18 gyrA+ with GyrA S38F mutation; outline: as §1
# Salmonella typhimurium [12] = assay: Antimicrobial activity against Salmonella enterica serovar Typhimurium CS1 tolC::Kan with GyrA S83F, D87N, ParC S80I mutation; outline: as §1
# Salmonella typhimurium [13] = assay: Antimicrobial activity against Salmonella enterica serovar Typhimurium CS3 gyrA+ with GyrA S83F, D87N, ParC S80I mutation; outline: as §1
# Salmonella typhimurium [14] = assay: Antimicrobial activity against Salmonella enterica serovar Typhimurium S21-3 with GyrA S83F, ParC S80I mutation; outline: as §1
# Salmonella typhimurium [15] = assay: Antimicrobial activity against Salmonella enterica serovar Typhimurium CS9 gyrA+ with GyrA S83F, D87N, ParC S80I mutation; outline: as §1
# Salmonella typhimurium [16] = assay: Antimicrobial activity against Salmonella enterica serovar Typhimurium CS1 with GyrA S83F, D87N, ParC S80I mutation; outline: as §1
# Salmonella typhimurium [17] = assay: Antimicrobial activity against Salmonella enterica serovar Typhimurium S21-1 GyrA S83F mutant; outline: as §1
# Salmonella typhimurium [18] = assay: Antimicrobial activity against Salmonella enterica serovar Typhimurium CHS14 with GyrA D87G mutation; outline: as §1
# Salmonella typhimurium [19] = assay: Antimicrobial activity against Salmonella enterica serovar Typhimurium CS1 gyrA+ with GyrA S83F, D87N, ParC S80I mutation; outline: as §1
# Salmonella typhimurium [20] = assay: Antimicrobial activity against Salmonella enterica serovar Typhimurium S21-3 gyrA+ with ParC S80I mutation; outline: as §1
# Salmonella typhimurium [21] = assay: Antimicrobial activity against Salmonella enterica serovar Typhimurium CS3 acrAB::Kan with GyrA S83F, D87N, ParC S80I mutation; outline: as §1
# Salmonella typhimurium [22] = assay: Antimicrobial activity against Salmonella enterica serovar Typhimurium CHS38 gyrA+ with GyrA D87G mutation; outline: as §1
# Salmonella typhimurium [23] = assay: Antimicrobial activity against Salmonella enterica serovar Typhimurium CS1 acrAB::Kan with GyrA S83F, D87N, ParC S80I mutation; outline: as §1
# Salmonella typhimurium [24] = assay: Antimicrobial activity against Salmonella enterica serovar Typhimurium S21-4 gyrA+ with ParC S80I mutation; outline: as §1
# Salmonella typhimurium [25] = assay: Antimicrobial activity against Salmonella enterica serovar Typhimurium S21 gyrA+; outline: as §1
# Salmonella typhimurium [26] = assay: Antimicrobial activity against Salmonella enterica serovar Typhimurium S21-3 tolC::Kan with GyrA S83F, ParC S80I mutation; outline: as §1
# Salmonella typhimurium [27] = assay: Antimicrobial activity against Salmonella enterica serovar Typhimurium S21-2 acrAB::Kan with GyrA S83F, ParC S80I mutation; outline: as §1
# Salmonella typhimurium [28] = assay: Antimicrobial activity against Salmonella enterica serovar Typhimurium S21 tolC::Kan
# Outline: (§2)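 MICs by automated broth microdilution panels, interpreted to CLSI broth microdilution standards. Ciprofloxacin additionally tested by agar dilution across 0.0075 to 128 μg/ml. Quality control strains: E. coli ATCC 25922 and 35218, Enterococcus faecalis ATCC 29212, S. aureus ATCC 29213, P. aeruginosa ATCC 27853. Test strains are kanamycin-marked deletion mutants of ground-beef isolate S21.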
# Salmonella typhimurium [29] = assay: Antimicrobial activity against Salmonella enterica serovar Typhimurium CHS14 gyrA+ with GyrA D87G mutation; outline: as §1
# Salmonella typhimurium [30] = assay: Antimicrobial activity against Salmonella enterica serovar Typhimurium S21-3 acrAB::Kan with GyrA S83F, ParC S80I mutation; outline: as §1
# Salmonella typhimurium [31] = assay: Antimicrobial activity against Salmonella enterica serovar Typhimurium S21-4 with GyrA S83F, ParC S80I mutation; outline: as §1
# Salmonella typhimurium [32] = assay: Antimicrobial activity against Salmonella enterica serovar Typhimurium CHS38 acrAB::Kan with GyrA D87G mutation; outline: as §1
# Salmonella typhimurium [33] = assay: Antimicrobial activity against Salmonella enterica serovar Typhimurium CS3 tolC::Kan with GyrA S83F, D87N, parC S80I mutation; outline: as §1
# Salmonella typhimurium [34] = assay: Antimicrobial activity against Salmonella enterica serovar Typhimurium S21-1 tolC::Kan with GyrA S83F mutation; outline: as §1
# Salmonella typhimurium [35] = assay: Antimicrobial activity against Salmonella enterica serovar Typhimurium CHS14 tolC::Kan with GyrA D87G mutant; outline: as §1
# Salmonella typhimurium [36] = assay: Antimicrobial activity against Salmonella enterica serovar Typhimurium S21-2 tolC::Kan with GyrA S83F, ParC S80I mutation; outline: as §1
# Salmonella typhimurium [37] = assay: Antimicrobial activity against Salmonella enterica serovar Typhimurium S21-4 tolC::Kan with GyrA S83F, ParC S80I mutation; outline: as §1
# Salmonella typhimurium [38] = assay: Antimicrobial activity against Salmonella enterica serovar Typhimurium CHS18 acrAB::Kan with GyrA S38F mutation; outline: as §1
# Salmonella typhimurium [39] = assay: Antimicrobial activity against Salmonella enterica serovar Typhimurium CS9 acrAB::Kan with GyrA S83F, D87N, ParC S80I mutation; outline: as §1
# Salmonella typhimurium [40] = assay: Antimicrobial activity against Salmonella enterica serovar Typhimurium CS9 tolC::Kan with GyrA S83F, D87N, ParC S80I mutation; outline: as §1
# Salmonella typhimurium [41] = assay: Antimicrobial activity against Salmonella enterica serovar Typhimurium CHS38 with GyrA D87G mutation; outline: as §1
# Salmonella typhimurium [42] = assay: Antimicrobial activity against Salmonella enterica serovar Typhimurium S21 acrAB::Kan; outline: as §2
# Salmonella typhimurium [43] = assay: Antimicrobial activity against Salmonella enterica serovar Typhimurium CS3 with GyrA S83F, D87N, ParC S80I mutation; outline: as §1
# Salmonella typhimurium [44] = assay: Antimicrobial activity against Salmonella enterica serovar Typhimurium CHS38 tolC::Kan with GyrA D87G mutation; outline: as §1
compound,measurement,setting,value
CN1CCN(c2cc3c(cc2F)c(=O)c(C(=O)O)cn3-c2ccc(F)cc2)CC1 [DIFLOXACIN],MIC,Salmonella typhimurium [1],0.25 µg/mL
same,MIC,Salmonella typhimurium [2],2 µg/mL
same,MIC,Salmonella typhimurium [3],0.25 µg/mL
same,MIC,Salmonella typhimurium [4],2 µg/mL
same,MIC,Salmonella typhimurium [5],> 16 µg/mL
same,MIC,Salmonella typhimurium [6],0.06 µg/mL
same,MIC,Salmonella typhimurium [7],0.25 µg/mL
same,MIC,Salmonella typhimurium [8],0.03 µg/mL
same,MIC,Salmonella typhimurium [9],> 16 µg/mL
same,MIC,Salmonella typhimurium [10],1 µg/mL
same,MIC,Salmonella typhimurium [11],0.25 µg/mL
same,MIC,Salmonella typhimurium [12],4 µg/mL
same,MIC,Salmonella typhimurium [13],0.5 µg/mL
same,MIC,Salmonella typhimurium [14],> 16 µg/mL
same,MIC,Salmonella typhimurium [15],0.5 µg/mL
same,MIC,Salmonella typhimurium [16],> 16 µg/mL
same,MIC,Salmonella typhimurium [17],4 µg/mL
same,MIC,Salmonella typhimurium [18],1 µg/mL
same,MIC,Salmonella typhimurium [19],0.5 µg/mL
same,MIC,Salmonella typhimurium [20],4 µg/mL
same,MIC,Salmonella typhimurium [21],16 µg/mL
same,MIC,Salmonella typhimurium [22],< 0.015 µg/mL
same,MIC,Salmonella typhimurium [23],16 µg/mL
same,MIC,Salmonella typhimurium [24],4 µg/mL
same,MIC,Salmonella typhimurium [25],0.25 µg/mL
same,MIC,Salmonella typhimurium [26],0.5 µg/mL
same,MIC,Salmonella typhimurium [27],0.25 µg/mL
same,MIC,Salmonella typhimurium [28],< 0.015 µg/mL
same,MIC,Salmonella typhimurium [29],0.5 µg/mL
same,MIC,Salmonella typhimurium [30],0.5 µg/mL
same,MIC,Salmonella typhimurium [31],> 16 µg/mL
same,MIC,Salmonella typhimurium [32],0.06 µg/mL
same,MIC,Salmonella typhimurium [33],4 µg/mL
same,MIC,Salmonella typhimurium [34],0.25 µg/mL
same,MIC,Salmonella typhimurium [35],0.03 µg/mL
same,MIC,Salmonella typhimurium [36],0.25 µg/mL
same,MIC,Salmonella typhimurium [37],1 µg/mL
same,MIC,Salmonella typhimurium [38],1 µg/mL
same,MIC,Salmonella typhimurium [39],16 µg/mL
same,MIC,Salmonella typhimurium [40],4 µg/mL
same,MIC,Salmonella typhimurium [41],1 µg/mL
same,MIC,Salmonella typhimurium [42],< 0.015 µg/mL
same,MIC,Salmonella typhimurium [43],> 16 µg/mL
same,MIC,Salmonella typhimurium [44],< 0.015 µg/mL
CCn1cc(C(=O)O)c(=O)c2cc(F)c(N3CCNCC3)nc21 [ENOXACIN],MIC,Salmonella typhimurium [1],0.06 µg/mL
same,MIC,Salmonella typhimurium [2],1 µg/mL
same,MIC,Salmonella typhimurium [3],0.06 µg/mL
same,MIC,Salmonella typhimurium [4],0.5 µg/mL
same,MIC,Salmonella typhimurium [5],16 µg/mL
same,MIC,Salmonella typhimurium [6],0.03 µg/mL
same,MIC,Salmonella typhimurium [7],0.06 µg/mL
same,MIC,Salmonella typhimurium [8],0.03 µg/mL
same,MIC,Salmonella typhimurium [9],8 µg/mL
same,MIC,Salmonella typhimurium [10],0.12 µg/mL
same,MIC,Salmonella typhimurium [11],0.12 µg/mL
same,MIC,Salmonella typhimurium [12],4 µg/mL
same,MIC,Salmonella typhimurium [13],0.06 µg/mL
same,MIC,Salmonella typhimurium [14],> 16 µg/mL
same,MIC,Salmonella typhimurium [15],0.06 µg/mL
same,MIC,Salmonella typhimurium [16],16 µg/mL
same,MIC,Salmonella typhimurium [17],0.5 µg/mL
same,MIC,Salmonella typhimurium [18],1 µg/mL
same,MIC,Salmonella typhimurium [19],0.06 µg/mL
same,MIC,Salmonella typhimurium [20],2 µg/mL
same,MIC,Salmonella typhimurium [21],4 µg/mL
same,MIC,Salmonella typhimurium [22],< 0.015 µg/mL
same,MIC,Salmonella typhimurium [23],4 µg/mL
same,MIC,Salmonella typhimurium [24],4 µg/mL
same,MIC,Salmonella typhimurium [25],0.06 µg/mL
same,MIC,Salmonella typhimurium [26],0.12 µg/mL
same,MIC,Salmonella typhimurium [27],0.12 µg/mL
same,MIC,Salmonella typhimurium [28],< 0.015 µg/mL
same,MIC,Salmonella typhimurium [29],0.06 µg/mL
same,MIC,Salmonella typhimurium [30],0.25 µg/mL
same,MIC,Salmonella typhimurium [31],> 16 µg/mL
same,MIC,Salmonella typhimurium [32],0.03 µg/mL
same,MIC,Salmonella typhimurium [33],4 µg/mL
same,MIC,Salmonella typhimurium [34],0.06 µg/mL
same,MIC,Salmonella typhimurium [35],< 0.015 µg/mL
same,MIC,Salmonella typhimurium [36],0.12 µg/mL
same,MIC,Salmonella typhimurium [37],0.12 µg/mL
same,MIC,Salmonella typhimurium [38],0.25 µg/mL
same,MIC,Salmonella typhimurium [39],4 µg/mL
same,MIC,Salmonella typhimurium [40],4 µg/mL
same,MIC,Salmonella typhimurium [41],0.12 µg/mL
same,MIC,Salmonella typhimurium [42],< 0.015 µg/mL
same,MIC,Salmonella typhimurium [43],16 µg/mL
same,MIC,Salmonella typhimurium [44],< 0.015 µg/mL
